According to ChEMBL document CHEMBL2169837 (J Med Chem, 2012):
Converted amounts (≈) assume the structure as drawn. The source made the active and inactive calls. No cut-off for these calls is given here.

Assays:
Oxytocin receptor [1] = molecular target: T1, Oxytocin receptor (Homo sapiens, UniProt P30559); assay: Displacement of [3H]-AVP from human oxytocin receptor expressed in CHO cells after 30 mins; format: cell-based
T1 sequence (P30559 whole entry): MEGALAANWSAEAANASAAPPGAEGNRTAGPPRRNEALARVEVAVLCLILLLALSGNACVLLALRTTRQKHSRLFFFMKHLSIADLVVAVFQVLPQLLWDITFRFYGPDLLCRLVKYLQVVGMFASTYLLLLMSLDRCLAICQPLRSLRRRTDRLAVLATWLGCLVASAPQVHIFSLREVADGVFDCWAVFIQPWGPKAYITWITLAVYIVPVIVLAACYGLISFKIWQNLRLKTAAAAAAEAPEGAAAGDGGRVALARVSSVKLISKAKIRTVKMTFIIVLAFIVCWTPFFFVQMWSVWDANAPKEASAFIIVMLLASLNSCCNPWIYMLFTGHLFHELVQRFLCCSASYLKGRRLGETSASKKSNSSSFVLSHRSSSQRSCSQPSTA

[2] = molecular target: T2, Oxytocin receptor (Homo sapiens) (UniProt P30559); assay: Displacement of [3H]-AVP from human oxytocin receptor expressed in CHO cells at 10 uM after 30 mins; format: cell-based
T2 sequence (whole entry): T1 sequence (P30559 whole entry)
In short: (§1)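 Human OTR, V1aR or V1bR membranes from CHO cells, [3H]-AVP displacement with compound at a single 10 μM concentration, 30 min at 30 °C in Tris-HCl pH 7.4/MgCl2/BSA buffer.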

[3] = molecular target: T3, Vasopressin V1b receptor (Homo sapiens) (UniProt P47901); assay: Displacement of [3H]-AVP from human vasopressin V1b receptor expressed in CHO cells at 10 uM after 30 mins; format: cell-based; in short: as §1
T3 sequence (whole entry): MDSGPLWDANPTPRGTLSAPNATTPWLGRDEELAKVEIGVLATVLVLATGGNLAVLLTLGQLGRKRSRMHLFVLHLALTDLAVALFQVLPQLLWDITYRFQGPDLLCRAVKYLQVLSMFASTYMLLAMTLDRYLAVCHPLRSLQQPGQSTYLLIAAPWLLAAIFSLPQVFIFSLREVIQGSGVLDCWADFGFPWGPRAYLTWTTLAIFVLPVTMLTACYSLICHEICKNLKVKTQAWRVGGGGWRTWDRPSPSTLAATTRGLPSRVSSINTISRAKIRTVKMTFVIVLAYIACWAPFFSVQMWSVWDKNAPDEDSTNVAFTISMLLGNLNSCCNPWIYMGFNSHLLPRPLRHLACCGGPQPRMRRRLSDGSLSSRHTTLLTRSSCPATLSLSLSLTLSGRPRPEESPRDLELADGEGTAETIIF

Vasopressin V1b receptor = molecular target: T4, Vasopressin V1b receptor (Homo sapiens, UniProt P47901); assay: Displacement of [3H]-AVP from human vasopressin V1b receptor expressed in CHO cells after 30 mins; format: cell-based
T4 sequence (P47901 whole entry): T3 sequence (whole entry)

Vasopressin V1a receptor [4] = molecular target: T5, Vasopressin V1a receptor (Homo sapiens, UniProt P37288); assay: Displacement of [3H]-AVP from human vasopressin V1a receptor expressed in CHO cells at 10 uM after 30 mins; format: cell-based; in short: as §1
Target sequence in this assay (P37288 whole entry, looked up): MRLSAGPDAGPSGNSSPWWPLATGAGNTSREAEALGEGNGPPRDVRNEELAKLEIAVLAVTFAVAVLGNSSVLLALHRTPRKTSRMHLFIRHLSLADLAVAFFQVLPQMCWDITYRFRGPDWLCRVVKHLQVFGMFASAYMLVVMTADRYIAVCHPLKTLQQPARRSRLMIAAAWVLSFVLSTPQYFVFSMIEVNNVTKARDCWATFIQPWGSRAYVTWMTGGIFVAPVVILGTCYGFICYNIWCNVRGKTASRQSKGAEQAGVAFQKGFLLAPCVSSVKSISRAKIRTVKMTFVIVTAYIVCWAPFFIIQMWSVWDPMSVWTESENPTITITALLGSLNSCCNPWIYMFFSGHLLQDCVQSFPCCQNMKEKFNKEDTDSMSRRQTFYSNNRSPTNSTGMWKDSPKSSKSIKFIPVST

Vasopressin V1a receptor [5] = molecular target: T5, Vasopressin V1a receptor; assay: Displacement of [3H]-AVP from human vasopressin V1a receptor expressed in CHO cells after 30 mins; format: cell-based
Target sequence in this assay (P37288 whole entry): as the sequence (P37288 whole entry, looked up) above

Vasopressin V2 receptor [6] = molecular target: T6, Vasopressin V2 receptor (Homo sapiens, UniProt P30518); assay: Antagonist activity at human vasopressin V2 receptor expressed in CHO cells assessed as inhibition of AVP-induced cAMP accumulation after 30 mins by TR-FRET based HTRF assay; format: functional, cell-based
T6 sequence (P30518 whole entry): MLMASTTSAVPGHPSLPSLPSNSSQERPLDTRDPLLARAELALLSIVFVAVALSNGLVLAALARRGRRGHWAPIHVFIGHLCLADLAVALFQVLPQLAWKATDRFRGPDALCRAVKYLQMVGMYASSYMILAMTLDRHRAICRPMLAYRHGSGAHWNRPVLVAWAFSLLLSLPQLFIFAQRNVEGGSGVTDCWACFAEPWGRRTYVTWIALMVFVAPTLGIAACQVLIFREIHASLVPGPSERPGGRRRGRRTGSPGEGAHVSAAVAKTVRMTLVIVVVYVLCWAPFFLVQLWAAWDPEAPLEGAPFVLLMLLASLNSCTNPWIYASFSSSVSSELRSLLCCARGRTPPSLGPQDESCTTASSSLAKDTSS
In short: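 CHO cells stably expressing human V2R, 5 × 10^3 per well on polyornithine, used 24 h after seeding. Incubated 30 min at 37 °C with compound (10−12 to 10−5 M) plus phosphodiesterase inhibitor RO 201724 0.1 mM. Antagonist mode run with 1 nM AVP. Cells lysed and cAMP read by HTRF (TR-FRET). Kact/Kinact from three independent experiments in triplicate, mean ± SEM.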

Vasopressin V2 receptor [7] = molecular target: T6, Vasopressin V2 receptor; assay: Agonist activity at human vasopressin V2 receptor expressed in CHO cells assessed as cAMP accumulation after 30 mins by TR-FRET based HTRF assay; format: functional, cell-based
In short: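 CHO cells stably expressing human V2R, 5 × 10^3 per well on polyornithine, used 24 h after seeding. Cells lysed and cAMP read by HTRF (TR-FRET). Kact/Kinact from three independent experiments in triplicate, mean ± SEM.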

[8] = Solubility of the compound in HEPES buffer at pH 7.4 after 24 hrs; format: physicochemical
In short: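 Solubility measured in pH 7.4 HEPES buffer after 24 h incubation at 22 °C.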

Vasopressin V2 receptor [9] = molecular target: T6, Vasopressin V2 receptor; assay: Displacement of [3H]-AVP from human vasopressin V2 receptor expressed in CHO cells after 30 mins; format: cell-based
Homo sapiens = organism: Homo sapiens; assay: Selectivity ratio of Ki for human oxytocin receptor to Ki for human vasopressin V2 receptor
Vasopressin V2 receptor [10] = molecular target: T6, Vasopressin V2 receptor; assay: Binding affinity to SNAP-tagged vasopressin V2 receptor expressed in HEK293 cells after 1 hr by TR-FRET assay; format: cell-based
In short: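 HEK 293T cells electroporated with SNAP-tag–V2R and grown 48 h. Receptor labeled 1 h at 37 °C with SNAP-Lumi4-Tb (100 nM) or SNAP-RED (300 nM), then washed. Rising fluorescent-ligand concentrations added and incubated overnight at 4 °C. TR-FRET read with excitation 340 nm, emission 620/665 nm. Nonspecific binding taken with 10 μM unlabeled ligand. Kd from saturation, three experiments in triplicate.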

Vasopressin V2 receptor [11] = molecular target: T6, Vasopressin V2 receptor; assay: Binding affinity to SNAP-tagged vasopressin V2 receptor expressed in COS7 cells assessed as interaction with vasopressin V2/V1a receptor dimer after 1 hr by FRET assay; format: cell-based; settings: COS-7
In short: (§2)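 Cos7 cells expressing SNAP-V1a, SNAP-V2 or both, 50000 cells/well. Incubated overnight at 4 °C with one donor plus one acceptor fluorescent ligand, each near its Kd. Signal given as %ΔF from the 665/620 ratio (excitation 335 nm) against mock cells. Receptor expression measured by SNAP-Lumi4-Tb labeling (100 nM, 1 h, room temperature), read at 620 nm.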

Vasopressin V2 receptor [12] = molecular target: T6, Vasopressin V2 receptor; assay: Binding affinity to SNAP-tagged vasopressin V2 receptor expressed in COS7 cells after 1 hr by FRET assay; format: cell-based; settings: COS-7; in short: as §2
[13] = Binding affinity to vasopressin V2 receptor in rabbit kidney membranes; format: cell membranes, Oryctolagus cuniculus, Membrane
Oxytocin receptor [14] = molecular target: T1, Oxytocin receptor; assay: Binding affinity to oxytocin receptor
In short: (§3)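 Membranes (5 μg protein) from CHO cells stably expressing human V2R, V1aR, V1bR or OTR. Incubated 30 min at 30 °C in 50 mM Tris-HCl pH 7.4, 5 mM MgCl2, 1 mg/mL BSA with [3H]-AVP (1−2 nM) and competitor from 100 pM to 100 μM. Nonspecific binding with 10 μM AVP. GF/C filtration; Ki by nonlinear least-squares regression. Triplicate, at least three membrane batches.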

Vasopressin V1a receptor [15] = molecular target: T5, Vasopressin V1a receptor; assay: Binding affinity to vasopressin V1a receptor; in short: as §3
Target sequence in this assay (P37288 whole entry): as the sequence (P37288 whole entry, looked up) above

[16] = molecular target: Vasopressin V2 receptor (Oryctolagus cuniculus); assay: Binding affinity to vasopressin V2 receptor
[17] = molecular target: T7, Muscarinic acetylcholine receptor M1 (Homo sapiens, UniProt P11229); assay: Binding affinity to human muscarinic M1 receptor
T7 sequence (P11229 whole entry): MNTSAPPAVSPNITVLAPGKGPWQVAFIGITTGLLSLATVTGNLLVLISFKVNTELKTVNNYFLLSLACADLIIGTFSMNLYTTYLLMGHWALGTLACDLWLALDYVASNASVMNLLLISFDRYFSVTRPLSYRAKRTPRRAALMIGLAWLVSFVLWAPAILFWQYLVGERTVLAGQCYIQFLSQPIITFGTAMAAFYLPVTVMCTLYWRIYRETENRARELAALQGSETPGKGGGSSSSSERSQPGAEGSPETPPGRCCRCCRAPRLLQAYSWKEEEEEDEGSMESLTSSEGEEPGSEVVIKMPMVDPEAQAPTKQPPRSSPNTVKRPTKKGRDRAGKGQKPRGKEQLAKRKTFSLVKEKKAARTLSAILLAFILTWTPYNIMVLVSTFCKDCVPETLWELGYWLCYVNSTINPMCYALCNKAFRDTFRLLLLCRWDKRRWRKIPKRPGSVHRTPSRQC

Vasopressin V1a receptor [18] = molecular target: T5, Vasopressin V1a receptor; assay: Binding affinity to SNAP-tagged vasopressin V1a receptor expressed in COS7 cells assessed as interaction with vasopressin V2/V1a receptor dimer after 1 hr by FRET assay; format: cell-based; settings: COS-7; in short: as §2
Target sequence in this assay (P37288 whole entry, looked up): as the sequence (P37288 whole entry, looked up) above

Vasopressin V1a receptor [19] = molecular target: T5, Vasopressin V1a receptor; assay: Binding affinity to SNAP-tagged vasopressin V1a receptor expressed in COS7 cells after 1 hr by FRET assay; format: cell-based; settings: COS-7; in short: as §2
Target sequence in this assay (P37288 whole entry, looked up): as the sequence (P37288 whole entry, looked up) above

Compound | Ki (Oxytocin receptor [1]) [nM] | inhibition [3] [%] | Ki (Vasopressin V1b receptor) [µM] | inhibition (Vasopressin V1a receptor [4]) [%] | Ki (Vasopressin V1a receptor [5]) [µM] | Kb (Vasopressin V2 receptor [6]) [nM] | inhibition (Vasopressin V2 receptor [6]) | Activity (Vasopressin V2 receptor [7]) | Ki (Vasopressin V2 receptor [9]) [nM] | other results
CCN(CC)c1ccc2c(-c3ccc(S(=O)(=O)NCCOCCOCCOCCn4cc(CNC(=O)CCC(=O)NC5CCCN(C(=O)c6ccc(NC(=O)c7ccccc7-c7ccccc7)cc6)c6ccccc65)nn4)cc3S(=O)(=O)[O-])c3ccc(=[N+](CC)CC)cc-3oc2c1 (stereo unspecified) | > 10000 | < 50 | > 10 | < 50 | > 10 | 1.96 | Dose-dependent effect | inactive | 4 | inhibition [2]: < 50%; solubility at 24 h [8]: 2.1 µM (≈ 2.85 µg/mL)
O=C(CCC(=O)NC1CCCN(C(=O)c2ccc(NC(=O)c3ccccc3-c3ccccc3)cc2)c2ccccc21)NCc1cn(CCOCCOCCOCCNC(=S)Nc2ccc(-c3c4ccc(=O)cc-4oc4cc(O)ccc34)c(C(=O)O)c2)nn1 (stereo unspecified) | 665 | < 50 | > 10 | < 50 | > 10 | 0.78 | Dose-dependent effect | inactive | 26.1 | Ratio Ki (Homo sapiens): 25; Kd (Vasopressin V2 receptor [10]): 11.1 nM
CCN1/C(=C/C=C/C=C/C2=[N+](CC)c3ccc(S(=O)(=O)[O-])cc3C2(C)C)C(C)(CCCC(=O)NCCn2cc(CNC(=O)CCC(=O)NC3CCCN(C(=O)c4ccc(NC(=O)c5ccccc5-c5ccccc5)cc4)c4ccccc43)nn2)c2cc(S(=O)(=O)O)ccc21 (stereo unspecified) | 184 | < 50 | > 10 |  | 0.621 | 0.1 | Dose-dependent effect | inactive | 5.69 | Activity (Vasopressin V2 receptor [11]): Active; Activity (Vasopressin V2 receptor [12]): Active; Ratio Ki (Homo sapiens): 32; Kd (Vasopressin V2 receptor [10]): 1.38 nM
O=C(Nc1ccc(C(=O)N2CCCCc3ccccc32)cc1)c1ccccc1-c1ccccc1 |  |  |  |  |  |  | Dose-dependent effect | inactive |  | Ki [13]: 7.6 nM; Ki (Oxytocin receptor [14]): 63 nM; Ki (Vasopressin V1a receptor [15]): 14.1 nM; Ki [16]: 7.5 nM
O=C(CCC1=[N+]2C(C=C1)Cc1ccc(-c3cccs3)n1[B-]2(F)F)NCCCCCCN1CCN(CC(=O)N2c3ccccc3C(=O)Nc3cccnc32)CC1 (stereo unspecified) |  |  |  |  |  |  |  |  |  | Ki [17]: 8.8 nM
COc1ccc(C[C@@H](NC(=O)CCc2ccc(O)cc2)C(=O)N[C@@H](Cc2ccccc2)C(=O)N[C@@H](CCC(N)=O)C(=O)N[C@@H](CC(N)=O)C(=O)N[C@@H](CCCNC(=N)N)C(=O)N2CCC[C@H]2C(=O)N[C@@H](CCCCNC(=O)CCCCC2(C)C(/C=C/C=C/C=C3\N(CCCS(=O)(=O)O)c4ccc(S(=O)(=O)[O-])cc4C3(C)C)=[N+](CCCS(=O)(=O)O)c3ccc(S(=O)(=O)O)cc32)C(N)=O)cc1 (stereo partly specified) |  |  |  |  |  |  |  |  |  | Activity (Vasopressin V1a receptor [18]): Active; Activity (Vasopressin V1a receptor [19]): Active
O=C(CCC1=[N+]2C(C=C1)Cc1ccc(-c3cccs3)n1[B-]2(F)F)NCCN1CCN(CC(=O)N2c3ccccc3C(=O)Nc3cccnc32)CC1 (stereo unspecified) |  |  |  |  |  |  |  |  |  | Ki [17]: > 1000 nM
Cc1ccccc1C(=O)Nc1ccc(C(=O)N2CCCCc3ccccc32)cc1 |  |  |  |  |  |  | Dose-dependent effect | inactive | 2.68 | Ki [13]: 7.2 nM; Ki (Oxytocin receptor [14]): 30 nM; Ki (Vasopressin V1a receptor [15]): 8.1 nM; Ki [16]: 7.2 nM
CCN(CC)c1ccc2c(-c3ccc(S(=O)(=O)[O-])cc3S(=O)(=O)NCCOCCOCCOCCn3cc(CNC(=O)CCC(=O)NC4CCCN(C(=O)c5ccc(NC(=O)c6ccccc6-c6ccccc6)cc5)c5ccccc54)nn3)c3ccc(=[N+](CC)CC)cc-3oc2c1 (stereo unspecified) | > 10000 | < 50 | > 10 | < 50 | > 10 | 2.12 | Dose-dependent effect | inactive | 14.1 | inhibition [2]: < 50%
